rCAG RNA binder = binds r(CAG) RNA repeats; 370,000 tested, 1.3% active; inhibition, % at 3 µM; r(CAG) RNA repeat, TO-PRO-1 dye displacement fluorescence;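 active = inhibition above the plate cutoff, the mean of all test compounds on that plate plus 3 SD, cut at about 35% in these data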;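 also: 0% = DMSO alone and 100% = 100 µM mitoxantrone as full dye displacement; higher means more dye released from RNA so lower well fluorescence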
mABHD4 FP = inhibitors of mouse ABHD4; AID 720543; inhibition, % at 8.92 µM; purified mABHD4, FP-Rh probe fluorescence polarization; 370,000 tested, 0.54% active; Q8VD66;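 active = inhibition exceeding the mean over every tested compound plus 3 SD, cut at about 30% in these data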;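 also: 0% = plate median of compound wells and 100% = S159A mutant with DMSO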
Target sequence (Q8VD66 whole entry, looked up): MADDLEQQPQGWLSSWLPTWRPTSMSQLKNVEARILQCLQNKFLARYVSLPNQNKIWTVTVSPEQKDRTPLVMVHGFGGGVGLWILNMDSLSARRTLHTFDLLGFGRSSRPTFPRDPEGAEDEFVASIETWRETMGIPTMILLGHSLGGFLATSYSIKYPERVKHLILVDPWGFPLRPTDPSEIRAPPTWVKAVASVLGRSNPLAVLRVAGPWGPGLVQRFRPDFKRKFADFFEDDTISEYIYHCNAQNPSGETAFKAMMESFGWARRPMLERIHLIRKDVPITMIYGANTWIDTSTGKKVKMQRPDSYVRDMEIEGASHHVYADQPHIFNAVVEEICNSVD
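system = mouse ABHD4 enzyme, wild type | medium = HEPES pH 7.0, NaCl, Pluronic buffer | also added = FP-Rh probe | incubation = Enzyme–compound pre-incubation 45 min, then probe 60 min, both 25 °C | technique = fluorescence polarization, excitation 525 nm, emission 598 nm, BODIPY TMR filters | controls = S159A mutant high control, sample median low control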
TCR-CD3 inh = blocks the human TCR-CD3 interaction; TAMRA-labeled TCR probe fluorescence, biochemical; inhibition, % at 9.4 µM; 360,000 tested, 0.37% active; in the data active = inhibition above about 19%;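 also: recombinant mutant TCR 2C K166C tagged with TAMRA read by polarization; 0% = receptor in buffer alone and 100% = receptor with positive control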
SIAE inh = blocks human sialic acid acetylesterase. SIAE FP-Rh probe binding, fluorescence polarization. inhibition, % at 9.66 µM. Q9HAT2. 370,000 tested, 0.69% active;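 active = inhibition above a cutoff: mean of compounds within the control limits plus 3 SD of those, cut at about 17% in these data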;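 also: 0% = plate median of compound wells and 100% = probe without SIAE protein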
PRMT1 inh = PRMT1 (human) inhibition, primary screen. Q99873. recombinant PRMT1, activity-based probe fluorescence polarization. inhibition, % at 2.79 µM. 370,000 tested, 1.3% active. AID 652257;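 active = inhibition above about 21% made by adding two undisclosed values, limit read from the data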
Target sequence (Q99873 whole entry, looked up): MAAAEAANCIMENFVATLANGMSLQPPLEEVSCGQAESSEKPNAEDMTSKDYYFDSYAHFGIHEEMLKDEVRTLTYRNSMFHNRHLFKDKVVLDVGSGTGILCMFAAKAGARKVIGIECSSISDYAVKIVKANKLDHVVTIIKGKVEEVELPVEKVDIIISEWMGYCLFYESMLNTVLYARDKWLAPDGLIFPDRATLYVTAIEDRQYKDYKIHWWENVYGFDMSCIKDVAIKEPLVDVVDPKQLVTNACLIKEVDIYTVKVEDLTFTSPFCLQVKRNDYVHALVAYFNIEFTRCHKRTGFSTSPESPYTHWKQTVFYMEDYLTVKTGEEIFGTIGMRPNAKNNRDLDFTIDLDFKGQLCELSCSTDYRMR
Active calls of the source: *; . = not tested or not shown. Compounds with a hit are over-represented: about 3.3% of the library has one in this group of screens.

SMILES | rCAG RNA binder | mABHD4 FP | TCR-CD3 inh | SIAE inh | PRMT1 inh
Clc1ccc([C@H]2OC[C@@]3(CNC4CCCCC4)CS[C@H](c4ccc(Cl)cc4)N23)cc1 | 2.6 | -3.1 | . | -3.4 | 4.4
Cc1ccc(OCCNC(=O)[C@H]2O[C@@H](n3cnc4c(N)ncnc43)[C@H](O)[C@@H]2O)cc1C | -0.8 | 7.7 | 3.4 | 10.8 | 2.0
O=C(CSc1nc2cc([N+](=O)[O-])ccc2n1-c1ccccc1)NCc1ccc2c(c1)OCO2 | 3.4 | -6.0 | -1.4 | 4.0 | 24.0*
COc1ccc(N2CSC3=C(C#N)C(c4ccc(OC)c(OC)c4)CC(=O)N3C2)c(OC)c1 (stereo unspecified) | 20.6 | 17.2 | -5.3 | 4.9 | 46.7*
c1ccc2cc(Cn3ccc4ccc(-c5ccc6ccn(Cc7ccc8ccccc8c7)c6c5)cc43)ccc2c1 | 28.4 | 10.9 | . | -0.4 | 2.3
Cc1ccccc1C(=O)NNC(=S)Nc1cccc(C(F)(F)F)c1 | 16.7 | -4.4 | -4.0 | -2.7 | 0.6
Cn1cnc([N+](=O)[O-])c1S(=O)(=O)Oc1cccc2ccccc12 | 2.3 | 1.9 | 4.5 | -1.7 | 23.0*
O=C(O)CSc1c2ccccc2cc2ccccc12 | 8.8 | 21.7 | -0.4 | 3.3 | 31.4*
CNC(=S)N(Cc1ccco1)Cc1cc2cc(OC)ccc2[nH]c1=O | -1.2 | -12.2 | -8.9 | -1.4 | 3.5
COc1ccccc1-n1ccnc(SCC(=O)NCCc2ccccc2)c1=O | -4.6 | -3.0 | -5.5 | 5.0 | 22.5*
COC(=O)c1c(C)[nH]c(O)c1C=Nc1ccc(C(C)C)cc1 | 0.0 | -4.5 | -10.8 | 1.0 | 3.1
O=C(Nc1ccc(F)cc1F)c1cc(-c2ccco2)nc2ccccc12 | 11.6 | -10.8 | -1.0 | -9.4 | 22.6*
CCOC(=O)[C@@]12CN(C(=O)OC(C)(C)C)CC=C1N(Cc1ccc(OC)cc1)C(=O)[C@H]2CC(=O)N1CCCCC1 | -0.1 | 9.7 | . | 1.4 | 4.0
O=C(OCC(=O)N1CCCCCC1)c1cc(S(=O)(=O)N2CCOCC2)ccc1F | 1.6 | -0.3 | -1.4 | -0.5 | -4.3
Cc1noc(NS(=O)(=O)c2ccc(NC(=O)/C=C/c3ccc(C(C)C)cc3)cc2)c1C | 85.4* | -9.5 | -4.2 | 1.0 | 0.6
CCC/C=C1/CCCOC(C(=O)NCc2ccc(C)o2)(C(F)(F)F)C1 (stereo unspecified) | 10.1 | -8.5 | 2.6 | -3.5 | 45.3*
O=[N+]([O-])c1ccc(S(=O)Cc2ccccc2)c([N+](=O)[O-])c1 (stereo unspecified) | 4.4 | 6.9 | 6.0 | 1.7 | 38.2*
CC(=O)c1c(C)[nH]c(C(=O)Nc2cccc(C#N)c2)c1C | 2.2 | -7.9 | 10.8 | -10.4 | -5.6
COCCN=C1NN=C(c2ccc(NC(C)=O)cc2)CS1 | 1.7 | 5.0 | 1.0 | -7.4 | 21.7*
COc1ccc(N2CCN(CCCNC(=O)C3CCC(CNc4nc(=S)[nH]c5ccccc45)CC3)CC2)cc1 (stereo unspecified) | -3.8 | 3.9 | -12.8 | 5.2 | 1.0
COc1ccc([C@@H]2CC=C(C(=O)O)[C@H](c3ccccc3)N2S(=O)(=O)c2ccccc2C)cc1 | 35.8* | 8.7 | 3.5 | 2.8 | -1.7
COC(=O)[C@]12C[C@H](CC(=O)N3CCN(C(=O)c4ccco4)CC3)C(=O)N(Cc3ccco3)C1=C[C@H](C1CCCC1)O[C@@H]2C | 2.7 | 0.7 | . | 0.2 | 1.7
O=C(CSC1=NCCS1)Nc1ccnc2ccccc12 | 2.6 | -5.3 | 5.3 | 7.1 | 23.5*
C[C@@H]1CN([C@@H](C)CO)C(=O)CCCn2cc(nn2)CO[C@H]1CN(C)C(=O)Nc1ccc(N2CCN(C)CC2)cc1 | -0.5 | 4.9 | -1.9 | 3.8 | 1.0
Cc1[nH]c2ccccc2c1/C=N/Nc1cccc(C(=O)O)c1 | 21.4 | 33.6* | 11.7 | 6.9 | 5.1
SMILES | rCAG RNA binder | mABHD4 FP | TCR-CD3 inh | SIAE inh | PRMT1 inh
Cc1ccccc1NC(=O)OC1CCC12CCC(c1ccccc1)CC2 (stereo unspecified) | 2.1 | -8.8 | . | -4.7 | -2.6
NC(=O)Nc1ccccc1C(=O)N1CCC(O)(c2ccc(Cl)cc2)CC1 | . | . | . | -6.2 | .
Cc1oc(-c2ccc(Cl)cc2)cc1C(=O)N1CCC1(C)C(=O)O (stereo unspecified) | 3.5 | -4.4 | 2.8 | -2.3 | 23.4*
Cn1ncc2c(c(SCc3ccc(Cl)cc3Cl)nn2C)c1=O | -2.1 | -6.9 | -0.7 | -4.8 | 22.0*
FC(F)(F)c1cc(Cl)c2nc(-c3ccccc3)c(Cc3ccsc3)n2c1 | 7.0 | -4.4 | 6.1 | 5.8 | -1.4
C/C(=N/NC(=O)c1ccoc1C)c1cccs1 | 0.2 | 1.8 | . | 2.6 | -7.3
O=C(CN1CCN(c2ccc(O)cc2)CC1)Nc1ccc2c(c1)OCCO2 | 4.4 | 20.9 | -6.1 | 9.4 | 24.1*
Cc1ccc(-c2c(C(=O)O)c(C(=O)O)c3n2CSC3)cc1 | 7.5 | 5.1 | 7.8 | -1.3 | 23.7*
Cc1ccc(C(=O)N/C(=C\c2ccccc2)C(=O)NCC2CCCO2)cc1 (stereo unspecified) | 2.8 | -1.3 | -2.0 | -3.9 | 4.2
CN1CCc2c(sc3c2C(=O)NC(c2ccccn2)N3)C1 (stereo unspecified) | -20.5 | 19.3 | 6.5 | -8.3 | 26.6*
COc1ccccc1NC(=O)Nc1nc(C(N)Cc2ccc(C(F)(F)F)cc2)cs1 (stereo unspecified) | 1.7 | -3.8 | -8.6 | -0.6 | -8.9
CCOC(=O)C1=C(C)n2c(s/c(=C3\C(=O)Nc4ccccc43)c2=O)=NC1c1ccc(OC)cc1 (stereo unspecified) | 29.3 | -15.2 | -0.5 | -23.5 | 24.0*
CC(C)CC1NC(=O)N(CC(=O)N2c3ccccc3NC(=O)C2(C)C)C1=O (stereo unspecified) | -4.7 | 2.1 | -0.4 | 20.2* | 1.1
N=C(N)c1ccc(N=Nc2c(O)ccc3c2[nH]c2ccccc23)cc1 | 25.7 | 47.5* | -2.1 | 9.3 | 3.9
CC(C)CN1C(=O)NC(NS(=O)(=O)c2ccc(N)cc2)(C(F)(F)F)C1=O (stereo unspecified) | 1.5 | -4.3 | -2.9 | -3.0 | 24.1*
NC(=S)NN=CCn1cc([N+](=O)[O-])c(=O)[nH]c1=O | 1.6 | 4.6 | 1.7 | 3.8 | 23.8*
NS(=O)(=O)c1cccc(NC(=S)NC(=O)c2cccc([N+](=O)[O-])c2)c1 | 3.9 | -3.2 | -4.2 | 11.7 | 1.7
S=c1[nH]nc(-c2ccccc2)n1/N=C/c1ccc(Cl)cc1 | 28.5 | -2.6 | 0.2 | 4.8 | 21.6*
COc1ccccc1NS(=O)(=O)c1cc(NC(=O)c2cccs2)ccc1N1CCCC1 | 15.4 | -35.2 | -1.2 | -55.7 | 22.9*
CCCCN(C)C(=O)c1ccc2c(c1)NC(=O)C(C)(C)O2 | -0.6 | 1.4 | . | 5.6 | -2.6
Cc1cccc(N=Nc2c(N)n[nH]c2-c2ccc(Cl)cc2)c1 | 40.5* | -1.7 | 2.9 | 9.3 | -3.1
S=c1[nH]c(-c2ccccc2)cn1/N=C/c1cccc2ccccc12 | 11.1 | 2.8 | 2.0 | 4.8 | 14.7
O=C(C1CC1)N1CCCN(C(=O)C2CC2)CC1 | 1.6 | 4.9 | -0.6 | 6.0 | -3.9
CC1CCCCC1N(C(=O)c1cc(C2CC2)on1)C1CCCCCC1 (stereo unspecified) | 0.5 | 9.3 | . | -3.1 | 3.9
